In ChEMBL document CHEMBL4024754, “Development of Potent, Protease-Resistant Agonists of the Parathyroid Hormone Receptor with Broad β Residue Distribution” (J Med Chem, 2017):
Activity calls are given as the source filed them. No cut-off for these calls is given here. Numbered stars: 1 amine (or outer) side, 2 acyl side, 3 side chain; on linkers, the order of the positions; unused ones are H or OH. Square brackets hold non-standard residues; d marks the D form. Peptide text beside a SMILES is read from it. * marks the point of attachment. NH(1S,2S-2-CONH2-cPent) = NC(=O)[C@H]1CCC[C@@H]1N*; X1 = O=C([C@H]1CCC[C@@H]1N[*:1])[*:2]; X2 = O=C([C@H]1CNC[C@@H]1N[*:1])[*:2]

Legend:
[1] = target: T1, Parathyroid hormone/parathyroid hormone-related peptide receptor (Homo sapiens) (UniProt Q03431); test: Agonist activity at extracellular domain truncate human PTH1 receptor expressed in GD5 cells assessed as induction of cAMP after 12 to 20 mins by luciferase reporter gene assay; assay type: functional, cell-based
T1 sequence (whole entry): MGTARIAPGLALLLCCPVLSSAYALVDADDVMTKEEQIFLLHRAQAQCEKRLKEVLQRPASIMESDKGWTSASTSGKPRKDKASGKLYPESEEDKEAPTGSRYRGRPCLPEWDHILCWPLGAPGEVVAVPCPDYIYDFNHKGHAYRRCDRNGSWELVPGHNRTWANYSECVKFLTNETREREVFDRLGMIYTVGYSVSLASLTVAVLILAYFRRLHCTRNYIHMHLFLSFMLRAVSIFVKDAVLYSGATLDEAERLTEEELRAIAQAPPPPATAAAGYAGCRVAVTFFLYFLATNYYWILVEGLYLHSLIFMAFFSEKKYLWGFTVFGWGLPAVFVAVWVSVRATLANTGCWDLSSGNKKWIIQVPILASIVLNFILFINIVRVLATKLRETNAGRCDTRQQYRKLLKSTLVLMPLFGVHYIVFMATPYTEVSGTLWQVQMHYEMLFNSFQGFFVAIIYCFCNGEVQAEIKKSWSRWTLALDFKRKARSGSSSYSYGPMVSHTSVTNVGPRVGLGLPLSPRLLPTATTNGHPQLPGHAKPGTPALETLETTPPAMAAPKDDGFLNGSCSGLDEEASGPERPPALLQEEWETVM
In short: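 HEK293-derived lines stably expressing Glosensor cAMP reporter plus full-length human PTHR1 (GP2.3) or ECD-truncated PTHR1 (GD5). Confluent monolayers preincubated at room temperature in CO2-independent medium with 0.5 mM D-luciferin until baseline stable (30 min), then varied agonist concentrations added. Maximal luminescence (12−20 min) used for sigmoidal variable-slope fits.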

[2] = Drug metabolism in Sprague-Dawley rat kidney homogenates assessed as protease mediated-drug degradation at 12 uM up to 5 mins by MALDI-TOF-MS analysis; assay type: ADME, tissue-based; conditions: tissue homogenate
In short: (§1)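 Perfused female Sprague-Dawley kidney homogenate in 50 mM Tris-HCl pH 7.4, diluted to 2.5 mg protein/mL. Peptide spiked at 50 μg/mL (~12 μM) and incubated at 37 °C. Timed samples quenched with equal volume 1% TFA, centrifuged, dried, reconstituted in 0.1% formic acid, mixed with DHB matrix. Fragments identified by MALDI-TOF MS.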

[3] = Drug metabolism in Sprague-Dawley rat kidney homogenates assessed as protease mediated-drug degradation at 12 uM up to 15 mins by MALDI-TOF-MS analysis; assay type: ADME, tissue-based; conditions: tissue homogenate; in short: as §1
[4] = Drug metabolism in Sprague-Dawley rat kidney homogenates assessed as protease-mediated metabolite formation at 12 uM after 5 mins by MALDI-TOF-MS analysis; assay type: ADME, tissue-based; conditions: tissue homogenate; in short: as §1
[5] = Stability in simulated gastric fluid assessed as pig pepsin-mediated proteolysis at 40 uM after 5 secs by RP-HPLC analysis; assay type: ADME, Sus scrofa; conditions: isolated protein, 5 s
In short: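 Proteolysis quenched by transfer into 10× PBS, pH 7.4, giving 40 μM peptide. Analysed by analytical C18 RP-HPLC, 10–60% acetonitrile/0.1% TFA over 50 min. Intact peptide quantified by integrating its peak. Duplicate reactions run concurrently, standard deviation.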

[6] = target: T1, Parathyroid hormone/parathyroid hormone-related peptide receptor (Homo sapiens); test: Agonist activity at human PTH1 receptor expressed in human GP2.3 cells assessed as induction of cAMP at 0.1 to 100 nM preincubated with SGF for 5 secs followed by compound transfer to GP2.3 cells by luciferase reporter gene assay; assay type: functional, cell-based
In short: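 Quenched at set times with 10× PBS, diluted into CO2-independent medium, serially 1:10, then added to confluent GP2.3 cells (HEK293, hPTHR1 plus Glosensor cAMP reporter) preloaded 30 min with 0.5 mM D-luciferin. Final 100–0.1 nM. Luminescence read; two technical replicates; variable-slope sigmoidal fit.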

[7] = target: T1, Parathyroid hormone/parathyroid hormone-related peptide receptor (Homo sapiens); test: Agonist activity at human PTH1 receptor expressed in human GP2.3 cells assessed as induction of cAMP at 0.1 to 100 nM preincubated with SIF for 10 mins followed by compound transfer to GP2.3 cells by luciferase reporter gene assay; assay type: functional, cell-based
In short: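 Simulated intestinal fluid containing pancreatin, pH 6.8, prepared fresh and kept at 37 °C. Peptide incubated in it as for gastric fluid. Quenched 1:1 with 50% acetonitrile/1% TFA. Quenched samples serially diluted in CO2-independent medium and applied to luciferin-preloaded GP2.3 cells at 100−0.1 nM final. Luminescence read. Two technical replicates.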

Mus musculus [8] = test: In vivo induction of excessive bloodstream calcium concentration in CD1 mouse at 20 nmol/kg, sc after 2 hrs by Ca2+/pH analyzer; assay type: organism-based
In short: (§2)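 Female CD1 mice (9−12 weeks), n = 5, given 20 nmol/kg subcutaneously in 10 mM citrate/150 mM NaCl/0.05% Tween-80, pH 5.0. Tail vein blood taken before and at times after dosing. Ca2+ measured by Ca2+/pH analyzer. One-way ANOVA with Dunnett's test vs vehicle. Mean ± SEM.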

[9] = target: T1, Parathyroid hormone/parathyroid hormone-related peptide receptor (Homo sapiens); test: Displacement of [125I]-PTH(1 to 34 residues) from R0 state of human PTHR1 expressed in African green monkey COS7 cell membranes incubated for >1 hr in presence of GTPgammaS by gamma radiation method
[10] = Half life in Sprague-Dawley rat kidney homogenates at 12 uM by HPLC-MS analysis; assay type: ADME, tissue-based
In short: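 Kidney homogenate (2.5 mg protein/mL, pH 7.4 Tris) spiked with peptide at 50 μg/mL (~12 μM), 37 °C, sampled 0−120 min. […] C18 UHPLC–Orbitrap MS quantified via y32 ion area ratio against calibration standards. Exponential decay fit, mean ± SD of two replicates.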

[11] = target: T1, Parathyroid hormone/parathyroid hormone-related peptide receptor (Homo sapiens); test: Agonist activity at human PTH1 receptor expressed in human GP2.3 cells assessed as induction of cAMP at 0.1 to 100 nM preincubated with protease activity quenched SGF up to 4 hrs followed by compound transfer to GP2.3 cells by luciferase reporter gene assay; assay type: functional, cell-based
In short: (§3)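 Control samples: simulated gastric fluid neutralized with 10× PBS, or intestinal fluid mixed with acetonitrile/TFA quench solution, before adding peptide. Gastric controls held up to 4 h. Then diluted and tested on luciferin-loaded GP2.3 cells at 100−0.1 nM final, alongside freshly prepared peptide.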

[12] = target: T1, Parathyroid hormone/parathyroid hormone-related peptide receptor (Homo sapiens); test: Agonist activity at human PTH1 receptor expressed in human GP2.3 cells assessed as induction of cAMP at 0.1 to 100 nM preincubated with protease activity quenched SIF followed by compound transfer to GP2.3 cells by luciferase reporter gene assay; assay type: functional, cell-based; in short: as §3
[13] = target: T1, Parathyroid hormone/parathyroid hormone-related peptide receptor (Homo sapiens); test: Agonist activity at human PTH1 receptor expressed in human GP2.3 cells assessed as induction of cAMP after 12 to 20 mins by luciferase reporter gene assay relative to PTH(1 to 34 residues)-NH2; assay type: functional, cell-based
Mus musculus [14] = test: In vivo induction of excessive bloodstream calcium concentration in CD1 mouse at 20 nmol/kg, sc up to 2 hrs by Ca2+/pH analyzer; assay type: organism-based; in short: as §2
Blood = test: Drug level in CD1 mouse blood at 20 nmol/kg, sc measured up to 2 hrs; assay type: ADME, organism-based; conditions: in vivo
In short: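 Female CD1 mice, n = 5, 20 nmol/kg subcutaneously in citrate/NaCl/Tween-80 vehicle, pH 5.0. 2 μL serum from timed bleeds, mixed with CO2-independent medium, added to GP2.3 cells. Luminescence converted to peptide concentration via a standard curve.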

| Activity [1] | Drug metabolism [2] | Drug metabolism [3] | Drug metabolism [4] | Stability [5] | Activity [6] | Activity [7] | inhibition [9] | half-life at 12 µM [10] [min] | Activity [11] | Activity [12] | fold change (FC) [13] | Drug uptake (Blood) | SMILES | Activity (Mus musculus [8]) | Activity (Mus musculus [14]) |
| --- | --- | --- | --- | --- | --- | --- | --- | --- | --- | --- | --- | --- | --- | --- | --- |
| Active | Metabolite_Detected | Metabolite_Detected | Metabolite_Detected | Unstable | inactive | inactive | Active | 1.9 | Active | Active |  |  | CC[C@H](C)[C@H](NC(=O)[C@H](CCC(=O)O)NC(=O)[C@H](CO)NC(=O)[C@@H](NC(=O)[C@@H](N)CO)C(C)C)C(=O)N[C@@H](CCC(N)=O)C(=O)N[C@@H](CC(C)C)C(=O)N[C@@H](CCSC)C(=O)N[C@@H](Cc1cnc[nH]1)C(=O)N[C@@H](CC(N)=O)C(=O)N[C@@H](CC(C)C)C(=O)NCC(=O)N[C@@H](CCCCN)C(=O)N[C@@H](Cc1cnc[nH]1)C(=O)N[C@@H](CC(C)C)C(=O)N[C@@H](CC(N)=O)C(=O)N[C@@H](CO)C(=O)N[C@@H](CCSC)C(=O)N[C@@H](CCC(=O)O)C(=O)N[C@@H](CCCNC(=N)N)C(=O)N[C@H](C(=O)N[C@@H](CCC(=O)O)C(=O)N[C@@H](Cc1c[nH]c2ccccc12)C(=O)N[C@@H](CC(C)C)C(=O)N[C@@H](CCCNC(=N)N)C(=O)N[C@@H](CCCCN)C(=O)N[C@@H](CCCCN)C(=O)N[C@@H](CC(C)C)C(=O)N[C@@H](CCC(N)=O)C(=O)N[C@@H](CC(=O)O)C(=O)N[C@H](C(=O)N[C@@H](Cc1cnc[nH]1)C(=O)N[C@@H](CC(N)=O)C(=O)N[C@@H](Cc1ccccc1)C(N)=O)C(C)C)C(C)C | Non-Toxic |  |
|  |  |  |  |  |  |  | Active |  |  |  | 3.2 | Active | CC[C@H](C)[C@H](NC(=O)[C@H](CCC(=O)O)NC(=O)[C@H](CO)NC(=O)[C@@H](NC(=O)[C@@H](N)CO)C(C)C)C(=O)N[C@@H](CCC(N)=O)C(=O)N[C@@H](CC(C)C)C(=O)N[C@@H](CCSC)C(=O)N[C@@H](Cc1cnc[nH]1)C(=O)N[C@@H](CC(N)=O)C(=O)N[C@@H](CC(C)C)C(=O)NCC(=O)N[C@@H](CCCCN)C(=O)N[C@H]1CCC[C@@H]1C(=O)N[C@@H](CC(C)C)C(=O)N[C@@H](CC(N)=O)C(=O)N[C@@H](CO)C(=O)N[C@H]1CCC[C@@H]1C(=O)N[C@@H](CCC(=O)O)C(=O)N[C@@H](CCCNC(=N)N)C(=O)N[C@H](C(=O)N[C@H]1CNC[C@@H]1C(=O)N[C@@H](Cc1c[nH]c2ccccc12)C(=O)N[C@@H](CC(C)C)C(=O)N[C@@H](CCCNC(=N)N)C(=O)N[C@H]1CNC[C@@H]1C(=O)N[C@@H](CCCCN)C(=O)N[C@@H](CC(C)C)C(=O)N[C@@H](CCC(N)=O)C(=O)N[C@H]1CCC[C@@H]1C(=O)N[C@H](C(=O)N[C@@H](Cc1cnc[nH]1)C(=O)N[C@@H](CC(N)=O)C(=O)N[C@H]1CCC[C@@H]1C(N)=O)C(C)C)C(C)C (H-SVSEIQLMHNLGK[X1]LNS[X1]ERV[X2]WLR[X2]KLQ[X1]VHN-{NH(1S,2S-2-CONH2-cPent)}) | Non-Toxic | Toxic |
